In ChEMBL document CHEMBL5390300, “Tuning the Reactivity of Nuclear Factor Erythroid 2-Related Factor 2 (Nrf2) Activators for Optimal in Vivo Efficacy” (ACS Med Chem Lett, 2023):
Structures can show the parent of a compound that is named as a salt. Active and inactive are the calls of the source. No cut-off for these calls is given here.

Assays:
[1] = target: T1, Voltage-gated inwardly rectifying potassium channel KCNH2 (Homo sapiens, UniProt Q12809); assay: Inhibition of hERG assessed as inhibition of channel current at 180 uM by manual patch clamp analysis; type: toxicity
[2] = target: T1, Voltage-gated inwardly rectifying potassium channel KCNH2; assay: Inhibition of hERG assessed as inhibition of channel current at 200 uM by manual patch clamp analysis; type: toxicity
[3] = Mutagenicity in Salmonella typhimurium by Ames test; type: toxicity; settings: salmonella enterica subsp. enterica serovar typhimurium
[4] = Metabolic stability of the compound in mouse plasma; type: ADME, cell-free
THP-1 = assay: Inhibition of LPS-induced IL-23 production in IFN-gamma primed human THP-1 cells preincubated for 1 hr followed by LPS stimulation for 18 hrs by sandwich ELISA; type: functional, cell-based
[5] = target: T2, Nuclear factor erythroid 2-related factor 2 (Homo sapiens, UniProt Q16236); assay: Activation of Nrf2 in human PathHunter U2OS Keap1-Nrf2 cells assessed as Nrf2 nuclear translocation by chemiluminescent assay; type: cell-based
T2 sequence (Q16236 whole entry): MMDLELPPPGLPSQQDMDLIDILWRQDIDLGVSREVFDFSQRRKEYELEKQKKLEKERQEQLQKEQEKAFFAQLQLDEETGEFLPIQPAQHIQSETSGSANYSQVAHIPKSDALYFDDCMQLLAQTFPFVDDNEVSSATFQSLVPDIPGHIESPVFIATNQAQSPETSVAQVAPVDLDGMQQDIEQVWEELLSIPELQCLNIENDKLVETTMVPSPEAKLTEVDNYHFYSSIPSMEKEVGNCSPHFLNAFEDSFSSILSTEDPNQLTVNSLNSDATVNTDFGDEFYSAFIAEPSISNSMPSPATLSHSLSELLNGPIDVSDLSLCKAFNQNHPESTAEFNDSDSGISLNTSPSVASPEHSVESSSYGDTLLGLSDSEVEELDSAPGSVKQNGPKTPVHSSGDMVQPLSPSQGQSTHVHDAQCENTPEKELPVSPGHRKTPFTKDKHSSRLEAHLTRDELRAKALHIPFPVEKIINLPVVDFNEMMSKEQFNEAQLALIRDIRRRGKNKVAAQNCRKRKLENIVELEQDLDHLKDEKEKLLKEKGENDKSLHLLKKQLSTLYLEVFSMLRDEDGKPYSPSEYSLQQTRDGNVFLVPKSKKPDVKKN

[6] = target: T3, Adenosine receptor A3 (Homo sapiens) (UniProt P0DMS8); assay: Inhibition of adenosine A3 receptor (unknown origin) at 500 uM relative to control
T3 sequence (whole entry): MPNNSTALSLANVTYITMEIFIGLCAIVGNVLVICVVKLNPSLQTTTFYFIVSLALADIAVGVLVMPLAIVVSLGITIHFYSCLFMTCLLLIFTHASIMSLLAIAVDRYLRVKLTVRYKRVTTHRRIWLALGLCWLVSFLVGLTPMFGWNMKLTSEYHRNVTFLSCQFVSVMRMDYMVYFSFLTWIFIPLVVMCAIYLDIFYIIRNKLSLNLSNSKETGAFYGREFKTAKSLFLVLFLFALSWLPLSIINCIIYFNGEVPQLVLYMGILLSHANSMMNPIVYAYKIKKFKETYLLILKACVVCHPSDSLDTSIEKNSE

[7] = target: 5-hydroxytryptamine receptor 2B (Homo sapiens) (UniProt P41595); assay: Inhibition of 5-HT2B receptor (unknown origin) at 500 uM relative to control
Mus musculus [8] = assay: Antiinflammatory activity against MOG35-55 induced experimental autoimmune encephalomyelitis C57BL/6 mouse model assessed as reduction in clinical score at 30 mg/kg, po BID and measured for 28 days; type: functional
Summary of the method: (§1)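 EAE was induced in mice by immunization with myelin oligodendrocyte glycoprotein (MOG). Compounds were dosed twice daily (BID), with DMF dosed BID as control. Clinical scores were followed over the study and reported as mean with SEM. Efficacy is expressed as % reduction in clinical score.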

[9] = target: Kelch-like ECH-associated protein 1 (Homo sapiens) (UniProt Q14145); assay: Binding affinity to human Keap1 assessed as cysteine labeling at 30 uM incubated for 2 hrs by LC-MS/MS analysis
Mus musculus [10] = assay: Antiinflammatory activity against MOG35-55 induced experimental autoimmune encephalomyelitis C57BL/6 mouse model assessed as reduction in clinical score at 10 mg/kg, po BID and measured for 28 days; type: functional; settings: C57BL/6, 672 h, time 28 day; summary of the method: as §1
Mus musculus [11] = assay: Antiinflammatory activity against MOG35-55 induced experimental autoimmune encephalomyelitis C57BL/6 mouse model assessed as reduction in clinical score at 60 mg/kg, po BID and measured for 28 days; type: functional; settings: C57BL/6, 672 h, time 28 day; summary of the method: as §1
Mus musculus [12] = assay: Increase in Nrf2 level in thymus of MOG35-55 induced experimental autoimmune encephalomyelitis C57BL/6 mouse model at 60 to 90 mg/kg, po measured for 8 hrs; type: functional, organism-based; settings: dose 60-90 mg/kg
Summary of the method: (§2)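 After the EAE study, mouse thymus was analysed for Nrf2 levels by Western blot, following BID dosing at 60 and 90 mg/kg, or at 75 mg/kg for the DMF control. Nrf2 increase was assessed over an 8 h period.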

[13] = target: T4, Nuclear factor erythroid 2-related factor 2 (Homo sapiens) (UniProt Q16236); assay: Activation of Nrf2 in human THP-1 cells assessed as increase in cellular Nrf2 level at 0.08 to 10 uM by western blot analysis; type: cell-based; settings: filed as activator, dose 0.08-10 µM
T4 sequence (whole entry): T2 sequence (Q16236 whole entry)
Summary of the method: (§3)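 THP-1 cells were exposed to a range of compound concentrations. Cellular Nrf2 and HO-1 expression were detected by Western blot.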

Mus musculus [14] = assay: Antiinflammatory activity against MOG35-55 induced experimental autoimmune encephalomyelitis C57BL/6 mouse model assessed as reduction in clinical score at 75 mg/kg, po BID and measured for 28 days; type: functional; settings: C57BL/6, 672 h, time 28 day; summary of the method: as §1
Mus musculus [15] = assay: Increase in Nrf2 level in thymus of MOG35-55 induced experimental autoimmune encephalomyelitis C57BL/6 mouse model at 75 mg/kg, po measured for 8 hrs; type: functional, organism-based; summary of the method: as §2
[16] = target: T4, Nuclear factor erythroid 2-related factor 2 (Homo sapiens); assay: Activation of Nrf2 in human THP-1 cells assessed as increase in HO-1 expression at 0.08 to 10 uM by western blot analysis; type: cell-based; settings: filed as activator, dose 0.08-10 µM; summary of the method: as §3
[17] = target: T1, Voltage-gated inwardly rectifying potassium channel KCNH2; assay: Inhibition of hERG assessed as inhibition of channel current at 60 uM by manual patch clamp analysis; type: toxicity

T1 sequence (Q12809 whole entry): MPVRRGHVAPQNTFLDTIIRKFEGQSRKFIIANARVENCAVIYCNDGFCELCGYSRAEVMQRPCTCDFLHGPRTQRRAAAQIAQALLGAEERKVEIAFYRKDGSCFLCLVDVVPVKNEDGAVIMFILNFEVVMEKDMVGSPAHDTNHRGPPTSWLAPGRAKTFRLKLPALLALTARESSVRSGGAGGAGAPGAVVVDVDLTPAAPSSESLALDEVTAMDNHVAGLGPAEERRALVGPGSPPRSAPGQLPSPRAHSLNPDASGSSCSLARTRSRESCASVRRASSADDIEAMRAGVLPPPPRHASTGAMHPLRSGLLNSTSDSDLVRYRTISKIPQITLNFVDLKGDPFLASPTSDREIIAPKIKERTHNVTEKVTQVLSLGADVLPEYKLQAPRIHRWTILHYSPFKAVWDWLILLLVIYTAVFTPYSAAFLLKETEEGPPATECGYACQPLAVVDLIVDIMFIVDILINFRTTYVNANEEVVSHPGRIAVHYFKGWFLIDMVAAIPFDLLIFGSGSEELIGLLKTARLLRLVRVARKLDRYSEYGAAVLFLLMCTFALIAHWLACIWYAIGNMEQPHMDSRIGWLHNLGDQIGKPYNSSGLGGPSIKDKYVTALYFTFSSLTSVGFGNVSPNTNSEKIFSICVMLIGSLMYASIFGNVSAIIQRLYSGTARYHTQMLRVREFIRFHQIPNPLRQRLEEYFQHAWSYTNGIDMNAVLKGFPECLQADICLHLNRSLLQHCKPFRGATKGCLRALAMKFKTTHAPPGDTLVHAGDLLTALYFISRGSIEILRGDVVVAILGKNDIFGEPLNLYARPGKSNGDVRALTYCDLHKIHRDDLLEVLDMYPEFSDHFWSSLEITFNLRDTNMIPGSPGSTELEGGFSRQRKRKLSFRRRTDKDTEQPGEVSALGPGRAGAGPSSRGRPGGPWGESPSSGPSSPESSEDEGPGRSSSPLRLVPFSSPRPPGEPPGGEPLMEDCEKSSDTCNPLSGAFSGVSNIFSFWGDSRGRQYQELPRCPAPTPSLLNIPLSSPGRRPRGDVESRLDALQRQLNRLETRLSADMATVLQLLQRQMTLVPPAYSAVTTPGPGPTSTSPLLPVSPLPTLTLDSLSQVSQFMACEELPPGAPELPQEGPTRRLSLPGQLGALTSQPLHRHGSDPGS
5-hydroxytryptamine receptor 2B (Homo sapiens), sequence (P41595 whole entry): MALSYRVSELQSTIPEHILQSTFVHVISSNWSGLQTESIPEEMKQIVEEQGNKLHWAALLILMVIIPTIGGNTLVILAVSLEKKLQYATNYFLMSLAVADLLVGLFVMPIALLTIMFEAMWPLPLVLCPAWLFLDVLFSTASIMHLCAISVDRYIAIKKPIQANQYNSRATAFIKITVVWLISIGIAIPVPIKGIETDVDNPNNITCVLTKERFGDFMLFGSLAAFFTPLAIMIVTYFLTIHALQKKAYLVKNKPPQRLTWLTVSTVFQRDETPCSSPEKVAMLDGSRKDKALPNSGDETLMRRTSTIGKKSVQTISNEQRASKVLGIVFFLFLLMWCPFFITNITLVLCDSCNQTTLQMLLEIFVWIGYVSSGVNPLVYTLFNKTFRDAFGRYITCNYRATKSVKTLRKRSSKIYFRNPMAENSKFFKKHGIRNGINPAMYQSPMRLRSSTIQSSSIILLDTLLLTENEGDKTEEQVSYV
Kelch-like ECH-associated protein 1 (Homo sapiens), sequence (Q14145 whole entry): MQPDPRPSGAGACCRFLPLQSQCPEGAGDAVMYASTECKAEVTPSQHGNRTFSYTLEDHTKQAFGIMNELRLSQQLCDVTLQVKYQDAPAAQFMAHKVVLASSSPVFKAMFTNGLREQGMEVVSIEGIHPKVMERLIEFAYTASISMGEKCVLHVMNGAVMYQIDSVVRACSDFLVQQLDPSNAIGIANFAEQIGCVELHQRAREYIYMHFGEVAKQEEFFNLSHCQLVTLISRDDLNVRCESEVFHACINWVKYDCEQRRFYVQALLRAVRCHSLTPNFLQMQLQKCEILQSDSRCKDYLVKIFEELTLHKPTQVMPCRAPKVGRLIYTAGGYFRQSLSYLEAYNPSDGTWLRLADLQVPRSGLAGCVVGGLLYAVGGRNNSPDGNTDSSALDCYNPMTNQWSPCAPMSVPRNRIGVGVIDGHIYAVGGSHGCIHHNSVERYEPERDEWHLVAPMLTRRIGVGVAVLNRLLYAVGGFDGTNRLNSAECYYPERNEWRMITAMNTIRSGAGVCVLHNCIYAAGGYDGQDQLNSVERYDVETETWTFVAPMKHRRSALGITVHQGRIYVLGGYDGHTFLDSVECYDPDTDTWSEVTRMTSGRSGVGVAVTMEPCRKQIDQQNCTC

With `COC(=O)/C=C/n1nnn(C)c1=O` the “inhibition (INH)” value [1] was “Active”.

In the case of `COC(=O)/C=C/n1nnn(-c2cccnc2)c1=O`, the “inhibition (INH)” value [2] is reported as “Active”, the Activity [3] is reported as “Non-Toxic” and the Stability [4] is reported as “Unstable”.

With `Cn1ncn(/C=C/S(=O)(=O)c2ccccc2)c1=O` the IC50 (THP-1) was 2.12 µM.

For `COC(=O)/C=C/n1cnn(C)c1=O`, the EC50 [5] was 95.2 µM and the IC50 (THP-1) was 29.5 µM.

For `Cc1ccc(S(=O)(=O)/C=C/n2ncn(C)c2=O)cc1`, the IC50 (THP-1) was 6.92 µM.

Molecule `Cc1ccc(S(=O)(=O)/C=C/n2nnn(C)c2=O)cc1` has an IC50 (THP-1) of 0.19 µM, an inhibition [6] of 82% and an inhibition [7] of 74%. For the same molecule, the Activity (Mus musculus [8]; time 28.0 day) was “inactive”, the Activity [9] was “Active” and the inhibition in vivo at 10 mg/kg (Mus musculus [10]) was 40%.

`Cn1cnn(/C=C/S(=O)(=O)c2ccccc2)c1=O` showed an IC50 (THP-1) of 3.49 µM, an inhibition [6] of 82% and an inhibition [7] of 74%. For the same molecule, the inhibition in vivo at 30 mg/kg (Mus musculus [8]; C57BL/6, 672 h, time 28 day) was 41%, the inhibition in vivo at 60 mg/kg (Mus musculus [11]) was 89% and the Activity (Mus musculus [12]) was “Active”.

`O=c1n(/C=C/S(=O)(=O)c2ccccc2)nnn1-c1cccnc1` showed an IC50 (THP-1) of 0.02 µM.

With `COC(=O)/C=C/C(=O)OC` [DIMETHYL FUMARATE] the EC50 [5] was 7.93 µM, the IC50 (THP-1) was 10.6 µM and the Activity [13] was “Dose-Dependent Effect”. For the same molecule, the inhibition in vivo at 75 mg/kg (Mus musculus [14]) was 83%, the Activity (Mus musculus [15]) was “Active” and the Activity [16] was “Active”.

For `COC(=O)/C=C/C(=O)O` [MONOMETHYL FUMARATE], the EC50 [5] was 127 µM and the IC50 (THP-1) was 18.9 µM.

With `COC(=O)/C=C/n1nn[nH]c1=O` the EC50 [5] was 60.9 µM, the IC50 (THP-1) was 18 µM and the “inhibition (INH)” value [17] was “Active”. The Activity [3] was “Toxic”.

For `Cc1ccc(S(=O)(=O)/C=C/n2cnn(C)c2=O)cc1`, the IC50 (THP-1) was 2.11 µM.

Work on `Cn1nnn(/C=C/S(=O)(=O)c2ccccc2)c1=O` yielded an IC50 (THP-1) of 0.3 µM.
